Measured values published in ChEMBL document CHEMBL3860041, “Synthesis, biological evaluation and molecular modeling study of some new methoxylated 2-benzylthio-quinazoline-4(3H)-ones as nonclassical antifolates” (Bioorg Med Chem Lett, 2016).

Experiments:
[1] = Growth inhibition of human A498 cells at 10 uM after 48 hrs by SRB assay relative to control; type: functional; details: A498, 48 h, read-out: GI
Method in brief: (§1)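 NCI 60-cell-line panel, nine tumor subpanels; compounds tested at a single dose of 10 μM in the primary screen.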

[2] = Growth inhibition of human SK-MEL-2 cells at 10 uM after 48 hrs by SRB assay relative to control; type: functional; details: SK-MEL-2, 48 h, read-out: GI
Method in brief: (§2)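 Primary screen across the full NCI 60 human tumour cell line panel, which covers nine tumour subpanels. A single dose of 10 μM was applied to each line, and growth was recorded for each cell line.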

[3] = Growth inhibition of human SK-MEL-5 cells at 10 uM after 48 hrs by SRB assay relative to control; type: functional; details: SK-MEL-5, 48 h, read-out: GI; method in brief: as §2
[4] = Growth inhibition of human SN12C cells at 10 uM after 48 hrs by SRB assay relative to control; type: functional; details: read-out: GI; method in brief: as §2
[5] = Growth inhibition of human prostate cancer cells after 48 hrs by SRB assay; type: functional; details: Cancer cell lines
Method in brief: (§3)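 Follow-up NCI panel testing over a 5-log dose range for each cell line. GI50, TGI and LC50 were monitored, with 5-fluorouracil run as the positive control. Values are grouped by tumour subpanel.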

[6] = Growth inhibition of human BT549 cells at 10 uM after 48 hrs by SRB assay relative to control; type: functional; details: BT-549, 48 h, read-out: GI; method in brief: as §1
[7] = molecular target: T1, Dihydrofolate reductase (Bos taurus, UniProt P00376); assay: Inhibition of bovine liver DHFR preincubated for 2 mins followed by addition of FH2 as substrate and NADPH
T1 sequence (P00376 whole entry): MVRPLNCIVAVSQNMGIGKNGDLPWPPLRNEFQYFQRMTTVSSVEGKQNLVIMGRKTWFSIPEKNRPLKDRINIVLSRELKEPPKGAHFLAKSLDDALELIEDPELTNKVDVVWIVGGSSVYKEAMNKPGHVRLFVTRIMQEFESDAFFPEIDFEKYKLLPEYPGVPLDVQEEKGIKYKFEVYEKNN

[8] = Growth inhibition of human SK-MEL-28 cells at 10 uM after 48 hrs by SRB assay relative to control; type: functional; details: SK-MEL-28, 48 h, read-out: GI; method in brief: as §2
[9] = Growth inhibition of human KM12 cells at 10 uM after 48 hrs by SRB assay relative to control; type: functional; details: KM12, 48 h, read-out: GI; method in brief: as §1
[10] = Growth inhibition of human NCI/ADR-RES cells at 10 uM after 48 hrs by SRB assay relative to control; type: functional; details: read-out: GI; method in brief: as §1
[11] = Growth inhibition of human Hs 578T cells at 10 uM after 48 hrs by SRB assay relative to control; type: functional; details: read-out: GI; method in brief: as §1
[12] = Growth inhibition of human MDA-MB-231 cells at 10 uM after 48 hrs by SRB assay relative to control; type: functional; details: MDA-MB-231, 48 h, read-out: GI; method in brief: as §1
[13] = tested on: Cancer cell lines; assay: Potency index, ratio of 5-fluorouracil GI50 to compound GI50 for human renal cancer cells; type: functional
Method in brief: (§4)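 GI50 for each cell line came from NCI panel testing over a 5-log dose range, with 5-fluorouracil tested alongside as the reference drug. The index relates the 5-fluorouracil GI50 to the compound GI50 within each tumour subpanel.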

[14] = tested on: Cancer cell lines; assay: Potency index, ratio of 5-fluorouracil GI50 to compound GI50 for human prostate cancer cells; type: functional; method in brief: as §4
[15] = Growth inhibition of human HT-29 cells at 10 uM after 48 hrs by SRB assay relative to control; type: functional; details: HT-29, 48 h, read-out: GI; method in brief: as §1
[16] = Growth inhibition of human SKOV3 cells at 10 uM after 48 hrs by SRB assay relative to control; type: functional; details: SK-OV-3, 48 h, read-out: GI; method in brief: as §2
[17] = Growth inhibition of human OVCAR4 cells at 10 uM after 48 hrs by SRB assay relative to control; type: functional; details: OVCAR-4, 48 h, read-out: GI; method in brief: as §1
[18] = Growth inhibition of human NCI-H23 cells at 10 uM after 48 hrs by SRB assay relative to control; type: functional; details: NCI-H23, 48 h, read-out: GI; method in brief: as §1
[19] = Growth inhibition of human non-small cell lung cancer cells after 48 hrs by SRB assay; type: functional; details: Cancer cell lines; method in brief: as §3
[20] = tested on: Cancer cell lines; assay: Potency index, ratio of 5-fluorouracil GI50 to compound GI50 for human breast cancer cells; type: functional; method in brief: as §4
[21] = Growth inhibition of human HCT15 cells at 10 uM after 48 hrs by SRB assay relative to control; type: functional; details: HCT-15, 48 h, read-out: GI; method in brief: as §1
[22] = Growth inhibition of human IGROV1 cells at 10 uM after 48 hrs by SRB assay relative to control; type: functional; details: IGROV-1, 48 h, read-out: GI; method in brief: as §1
[23] = Growth inhibition of human K562 cells at 10 uM after 48 hrs by SRB assay relative to control; type: functional; details: K562, 48 h, read-out: GI; method in brief: as §1
[24] = Growth inhibition of human OVCAR5 cells at 10 uM after 48 hrs by SRB assay relative to control; type: functional; details: OVCAR-5, 48 h, read-out: GI; method in brief: as §1
[25] = Growth inhibition of human SF268 cells at 10 uM after 48 hrs by SRB assay relative to control; type: functional; details: SF-268, 48 h, read-out: GI; method in brief: as §1
[26] = tested on: Leukemia cell; assay: Potency index, ratio of 5-fluorouracil GI50 to compound GI50 for human leukemia cells; type: functional; method in brief: as §4
[27] = Growth inhibition of human SW620 cells at 10 uM after 48 hrs by SRB assay relative to control; type: functional; details: SW-620, 48 h, read-out: GI; method in brief: as §2
[28] = Growth inhibition of human colon cancer cells after 48 hrs by SRB assay; type: functional; details: Cancer cell lines; method in brief: as §3
[29] = Growth inhibition of human HCT116 cells at 10 uM after 48 hrs by SRB assay relative to control; type: functional; details: HCT-116, 48 h, read-out: GI; method in brief: as §1
[30] = Growth inhibition of human OVCAR8 cells at 10 uM after 48 hrs by SRB assay relative to control; type: functional; details: OVCAR-8, 48 h, read-out: GI; method in brief: as §1
[31] = Growth inhibition of human SF539 cells at 10 uM after 48 hrs by SRB assay relative to control; type: functional; details: SF-539, 48 h, read-out: GI; method in brief: as §1
[32] = Growth inhibition of human NCI-H522 cells at 10 uM after 48 hrs by SRB assay relative to control; type: functional; details: NCI-H522, 48 h, read-out: GI; method in brief: as §1

SMILES	inhibition of growth at 10 µM [1]	inhibition of growth at 10 µM [2]	inhibition of growth at 10 µM [3]	inhibition of growth at 10 µM [4]	GI50 [5]	LC50 (concentration killing 50% of cells) [5]	inhibition of growth at 10 µM [6]	IC50 [7]	inhibition of growth at 10 µM [8]	inhibition of growth at 10 µM [9]	inhibition of growth at 10 µM [10]	inhibition of growth at 10 µM [11]	inhibition of growth at 10 µM [12]	RatioGI50 [13]	RatioGI50 [14]	inhibition of growth at 10 µM [15]	inhibition of growth at 10 µM [16]	inhibition of growth at 10 µM [17]	inhibition of growth at 10 µM [18]	GI50 [19]	other results
COc1cc(CSc2nc3ccc(Cl)cc3c(=O)n2Cc2ccccc2)cc(OC)c1OC	76%	78.6%	74.4%	61.5%	4 µM	> 100 µM	78.3%	4 µM	56.3%	76.4%	86.1%	69.5%	61.2%	2 - 10	2 - 10	88.3%	75.7%	48%	74.9%	5.5 µM	TGI [5]: > 100 µM; LC50 (concentration killing 50% of cells) [19]: 97.6 µM; TGI [19]: 66.5 µM; RatioGI50 [20]: 2 - 10; inhibition of growth at 10 µM [21]: 75.1%; inhibition of growth at 10 µM [22]: 64.7%; inhibition of growth at 10 µM [23]: 87.2%; inhibition of growth at 10 µM [24]: 53.3%; inhibition of growth at 10 µM [25]: 59.1%; RatioGI50 [26]: 2 - 10; inhibition of growth at 10 µM [27]: 71.4%; GI50 [28]: 3.1 µM; LC50 [28]: 87.5 µM; TGI [28]: 86.3 µM; inhibition of growth at 10 µM [29]: 79.2%; inhibition of growth at 10 µM [30]: 47.1%; inhibition of growth at 10 µM [31]: 94.2%
COc1cc(CSc2nc3ccc(C)cc3c(=O)n2Cc2ccccc2)cc(OC)c1OC	93%	99.1%	82.2%	60%	2.9 µM	> 100 µM	65.2%	1 µM	48%	74.7%	87.3%	79.3%	55.6%	10	10	89.5%	76.1%	46.9%	78.7%	4 µM	TGI [5]: 60.2 µM; LC50 (concentration killing 50% of cells) [19]: 98.2 µM; TGI [19]: 65.9 µM; RatioGI50 [20]: 10; inhibition of growth at 10 µM [21]: 70.8%; inhibition of growth at 10 µM [22]: 75.7%; inhibition of growth at 10 µM [23]: 86.2%; inhibition of growth at 10 µM [24]: 54.7%; inhibition of growth at 10 µM [25]: 48.5%; RatioGI50 [26]: 10; inhibition of growth at 10 µM [27]: 74.2%; GI50 [28]: 1.6 µM; LC50 [28]: 87.1 µM; TGI [28]: 76.1 µM; inhibition of growth at 10 µM [29]: 74.9%; inhibition of growth at 10 µM [30]: 64.9%
COc1cc(CSc2nc3ccc(C)cc3c(=O)n2-c2ccccc2)cc(OC)c1OC	84%	85.3%	80%	63%	3.4 µM	> 100 µM	80.4%	7 µM	47.9%	74.7%	82.2%	71.8%	62.1%	10	10	85.7%	86.4%	42.8%	78%	3 µM	LC50 (concentration killing 50% of cells) [19]: > 100 µM; TGI [19]: 87 µM; RatioGI50 [20]: 10; inhibition of growth at 10 µM [21]: 69.9%; inhibition of growth at 10 µM [22]: 66.8%; inhibition of growth at 10 µM [23]: 89.6%; inhibition of growth at 10 µM [24]: 53.6%; inhibition of growth at 10 µM [25]: 52.6%; RatioGI50 [26]: 10; inhibition of growth at 10 µM [32]: 91.7%; inhibition of growth at 10 µM [27]: 70.3%; GI50 [28]: 1.3 µM; LC50 [28]: > 100 µM; TGI [28]: 86.3 µM; inhibition of growth at 10 µM [29]: 73.4%; inhibition of growth at 10 µM [30]: 47.2%; inhibition of growth at 10 µM [31]: 96.5%
